ChEMBL document CHEMBL3112586, “Synthesis of neolignans as microtubule stabilisers” (Bioorg Med Chem, 2014)
Activity calls are given as the source filed them. The calls are words filed in the database; no cut-off is given here.

Columns and labels:
[1] = system: Mus musculus; experiment: Toxicity in Swiss albino mouse assessed as change in body weight at 5 mg/kg, po (reference value: 24.5 +/- 0.76 g); format: organism-based; design: dose 5 mg/kg, route oral; conditions: in vivo
[2] = biological target: T1, Tubulin (Homo sapiens) (UniProt P68371+Q9H4B7+P0DPH7+P68366+Q13509+Q71U36+P04350+Q3ZCM7+P07437+P68363+Q9BQE3+Q6PEY2+Q13885+Q9BVA1+Q9BUF5); experiment: Induction of tubulin polymerization (unknown origin) at 10 to 40 uM measured every min for 1 hr in presence of PDT; format: protein-complex assay
Method in brief: (§1)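 Tubulin 3 mg/mL in 80 mM PIPES pH 6.9, 2 mM MgCl2, 0.5 mM EGTA, 1 mM GTP, 15% glycerol at 37 °C with test compounds at varied concentrations; turbidity at 340 nm read every min for 1 h; podophyllotoxin inhibitor and paclitaxel stabiliser references, DMSO negative control.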

[3] = biological target: T1, Tubulin (Homo sapiens); experiment: Induction of tubulin polymerization (unknown origin) at 10 to 40 uM measured every min for 1 hr; format: protein-complex assay; method in brief: as §1
[4] = system: MCF7; experiment: Cell cycle arrest in human MCF7 cells assessed as decrease in S phase at 5 to 30 uM after 24 hrs by propidium iodide staining-based FACS analysis relative to untreated control; format: functional
Method in brief: (§2)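 MCF-7 in DMEM, 10% FBS, 37 °C, 5% CO2; treated 24 h, harvested, washed cold PBS, resuspended 2 × 10⁶ cells/ml, fixed absolute ethanol, RNase A treated, propidium iodide (50 µg/mL) 30 min room temperature; DNA content by flow cytometry; phase distribution versus untreated control.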

[5] = system: MDA-MB-231; experiment: Cytotoxicity against human MDA-MB-231 cells after 48 to 72 hrs by MTT assay; format: functional, cell-based
Method in brief: (§3)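 Cells in DMEM, 10% FBS, 37 °C, 5% CO2, plated and incubated 24 h; compounds diluted in phenol-red-free DMEM with 0.5% FBS, vehicle control; after exposure, MTT (5 mg/mL stock) added 3 h, formazan dissolved in DMSO, absorbance 570 nm; IC50 derived; podophyllotoxin and tamoxifen positive controls.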

[6] = system: MDA-MB-231; experiment: Cytotoxicity against human MDA-MB-231 cells after 24 hrs by MTT assay; format: functional, cell-based; conditions: MDA-MB-231, 24 h; method in brief: as §3
[7] = system: MDA-MB-231; experiment: Cytotoxicity against human MDA-MB-231 cells after 72 hrs by MTT assay; format: functional, cell-based; conditions: MDA-MB-231, 72 h; method in brief: as §3
[8] = system: Mus musculus; experiment: Toxicity in Swiss albino mouse assessed as change in basophil count at 5 to 1000 mg/kg, po relative to control; format: organism-based; design: dose 5-1000 mg/kg, route oral; conditions: in vivo
[9] = system: Mus musculus; experiment: Toxicity in Swiss albino mouse assessed as change in neutrophil count at 5 to 1000 mg/kg, po relative to control; format: organism-based; design: dose 5-1000 mg/kg, route oral; conditions: in vivo
[10] = organism: Homo sapiens; experiment: Induction of microtubule stabilization (unknown origin) at 4 to 20 uM
[11] = system: MCF7; experiment: Cell cycle arrest in human MCF7 cells assessed as accumulation at G2/M phase at 5 to 30 uM after 24 hrs by propidium iodide staining-based FACS analysis; format: functional; method in brief: as §2
[12] = system: Mus musculus; experiment: Toxicity in Swiss albino mouse assessed as absolute kidney weight at 5 to 1000 mg/kg, po relative to control; format: organism-based; design: dose 5-1000 mg/kg, route oral; conditions: in vivo
[13] = system: Mus musculus; experiment: Toxicity in Swiss albino mouse assessed as absolute lungs weight at 5 to 1000 mg/kg, po relative to control; format: organism-based; design: dose 5-1000 mg/kg, route oral; conditions: in vivo
[14] = system: Mus musculus; experiment: Toxicity in Swiss albino mouse assessed as relative liver weight at 5 to 1000 mg/kg, po relative to control; format: organism-based; design: dose 5-1000 mg/kg, route oral; conditions: in vivo
Method in brief: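 One oral dose (5–1000 mg/kg; DMSO then 0.7% carboxymethyl cellulose vehicle; controls vehicle-only) was given to groups of 6 mice (3 male, 3 female). On day 7 the animals were sacrificed and necropsied for gross pathology. Absolute and relative weights of vital organs were recorded and compared with control.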

[15] = system: Mus musculus; experiment: Toxicity in Swiss albino mouse assessed as mortality up to 1000 mg/kg, po; format: organism-based; design: dose 1000 mg/kg, route oral; conditions: in vivo
Method in brief: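 Acute oral toxicity per OECD guideline 423. Mice of 20–25 g, 3 male and 3 female per group (n = 6), acclimatised 7 days. Single oral dose of 5, 50, 300 or 1000 mg/kg in DMSO suspended in 0.7% carboxymethyl cellulose; controls got vehicle only. Mortality and clinical signs checked hourly on the dosing day, then daily. On day 7: body weight, haematology, serum biochemistry, necropsy and organ weights.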

[16] = system: Mus musculus; experiment: Toxicity in Swiss albino mouse assessed as change in cholesterol level at 300 mg/kg, po (reference value: 81.64 +/- 4.26 mg/dL); format: organism-based; design: dose 300 mg/kg, route oral; conditions: in vivo
[17] = system: Mus musculus; experiment: Toxicity in Swiss albino mouse assessed as change in triglyceride level at 5 mg/kg, po (reference value: 121.45 +/- 24.02 mg/dL); format: organism-based; design: dose 5 mg/kg, route oral; conditions: in vivo
[18] = system: Mus musculus; experiment: Toxicity in Swiss albino mouse assessed as change in creatinine level at 300 mg/kg, po (reference value: 0.63 +/- 0.18 mg/dL); format: organism-based; design: dose 300 mg/kg, route oral; conditions: in vivo
[19] = system: Mus musculus; experiment: Toxicity in Swiss albino mouse assessed as change in albumin level at 5 mg/kg, po (reference value: 3.35 +/- 0.51 g/dL); format: organism-based; design: dose 5 mg/kg, route oral; conditions: in vivo
[20] = system: Mus musculus; experiment: Toxicity in Swiss albino mouse assessed as change in SGPT level at 1000 mg/kg, po (reference value: 12.28 +/- 3.73 U/L); format: organism-based; design: dose 1000 mg/kg, route oral; conditions: in vivo
[21] = system: Mus musculus; experiment: Toxicity in Swiss albino mouse assessed as change in SGPT level at 50 mg/kg, po (reference value: 12.28 +/- 3.73 U/L); format: organism-based; design: dose 50 mg/kg, route oral; conditions: in vivo
[22] = system: Mus musculus; experiment: Toxicity in Swiss albino mouse assessed as change in SGOT level at 1000 mg/kg, po (reference value: 25.27 +/- 1.32 U/L); format: organism-based; design: dose 1000 mg/kg, route oral; conditions: in vivo
[23] = system: Mus musculus; experiment: Toxicity in Swiss albino mouse assessed as change in SGOT level at 300 mg/kg, po (reference value: 25.27 +/- 1.32 U/L); format: organism-based; design: dose 300 mg/kg, route oral; conditions: in vivo
[24] = system: Mus musculus; experiment: Toxicity in Swiss albino mouse assessed as change in WBC count at 1000 mg/kg, po (reference value: 14.2 +/- 7.49 X 10^3/mm'3); format: organism-based; design: dose 1000 mg/kg, route oral; conditions: in vivo
[25] = system: Mus musculus; experiment: Toxicity in Swiss albino mouse assessed as change in WBC count at 300 mg/kg, po (reference value: 14.2 +/- 7.49 X 10^3/mm'3); format: organism-based; design: dose 300 mg/kg, route oral; conditions: in vivo
[26] = system: Mus musculus; experiment: Toxicity in Swiss albino mouse assessed as change in WBC count at 50 mg/kg, po (reference value: 14.2 +/- 7.49 X 10^3/mm'3); format: organism-based; design: dose 50 mg/kg, route oral; conditions: in vivo
[27] = system: Mus musculus; experiment: Toxicity in Swiss albino mouse assessed as change in RBC count at 5 mg/kg, po (reference value: 5.43 +/- 0.27 million/mm'3); format: organism-based; design: dose 5 mg/kg, route oral; conditions: in vivo
[28] = system: Mus musculus; experiment: Toxicity in Swiss albino mouse assessed as change in total haemoglobin level at 50 mg/kg, po (reference value: 11.39 +/- 0.84 g/dL); format: organism-based; design: dose 50 mg/kg, route oral; conditions: in vivo
[29] = system: Mus musculus; experiment: Toxicity in Swiss albino mouse assessed as change in total haemoglobin level at 5 mg/kg, po (reference value: 11.39 +/- 0.84 g/dL); format: organism-based; design: dose 5 mg/kg, route oral; conditions: in vivo

Structure (SMILES): CCOC(=O)/C=C/c1ccc(O)c(/C(=C/c2ccc(O)cc2)C(=O)OCC)c1
- Activity [1]: 24.33 g
- Activity [2]: inactive
- Activity [3]: Active
- Activity [4]: Active
- Activity [5]: Active
- IC50 [6]: 15 µM
- IC50 [7]: 0.45 µM
- Activity [8]: Non-toxic
- Activity [9]: Non-toxic
- Activity [10]: Active
- Activity [11]: Active
- Activity [12]: Non-toxic
- Activity [13]: Non-toxic
- Activity [14]: Non-toxic
- Activity [15]: Non-toxic
- Activity [16]: 77.65 mg/dL
- Activity [17]: 106.46 mg/dL
- Activity [18]: 0.79 mg/dL
- Activity [19]: 3.17 g/dL
- Activity [20]: 21.95 U/L
- Activity [21]: 12.52 U/L
- Activity [22]: 53.29 U/L
- Activity [23]: 37.95 U/L
- Activity [24]: 15.94 ×10³ /mm3
- Activity [25]: 13.76 ×10³ /mm3
- Activity [26]: 14.7 ×10³ /mm3
- Activity [27]: 5.99 million/mm3
- Activity [28]: 10.67 g/dL
- Activity [29]: 12.35 g/dL
